Data set [1] in a line: folding enthalpy; higher = less favourable; fluorescence melt of hairpins on a sequencing array, two-state fit. The conditions noted are these: sodium 0.088 M. In outline:
(§1)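 Folding enthalpy and melting temperature come from bootstrapped two-state fits to Cy3 fluorescence of library hairpins carrying annealed Cy3 and quencher oligos on a sequenced MiSeq flow cell. Imaging was done in 50 mM Na-HEPES pH 8.0, 25 mM NaCl, stepping by 2.5 °C up to 60 °C, and signals were normalised to pre-quench Cy3 and to control constructs. Results of four replicates were combined by inverse variance, and fitted temperatures were raised by 9.35 °C to match UV melts.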

A short description of data set [2]: melting temperature; fluorescence melt of hairpins on a sequencing array, two-state fit, raised by 9.35 °C to match UV melts. To be noted: sodium 0.088 M. In outline: as §1

Consider 73 sequences from the array DNA melting data of Ke et al. (doi:10.1101/2024.01.08.574731).

As for GCTTACGAAAGTACGAGC ((((((....)))..))), in data set [1], the folding enthalpy was -20.3 kcal/mol. In addition, the Tm in data set [2] turned out to be 32.1 °C.
As to GCTTACGAAAGTATTAGC ((((((....)))..))), the folding enthalpy in data set [1] was -23.9 kcal/mol. In addition, the Tm in data set [2] worked out at 33.5 °C.
Regarding GCTTACGGAAACATAAGC (((((.(....).))))), the folding enthalpy in data set [1] was -21.6 kcal/mol. In addition, the Tm in data set [2] is 35.1 °C.
As to GCTTAGCGAAAGCGGAGC (((..((....))..))), in data set [1], the folding enthalpy was -16.8 kcal/mol. For the same sequence, the Tm in data set [2] was found to be 58.7 °C.
The corresponding values for GCTTAGCGAAAGCTAGC (((.(((....)))))) are -19.2 kcal/mol and 53.8 °C.
The corresponding values for GCTTAGCGAAAGCTCCGC ((..(((....)))..)) are -12.8 kcal/mol and 36 °C.
GCTTAGGCGAAAGCCAGC (((..(((....)))))): the folding enthalpy in data set [1] was -15.1 kcal/mol. Also, in data set [2], the Tm was determined as 44.4 °C.
On to GCTTATGGAAACATGAGC (((.(((....))).))), for which, in data set [1], the folding enthalpy is -33.5 kcal/mol. Moreover, the Tm in data set [2] worked out at 45.6 °C.
In the case of GCTTCACCGAAAGGTAGC (((..(((....)))))), the folding enthalpy in data set [1] was -16.8 kcal/mol. In data set [2], the Tm was 35.3 °C.
As to GCTTCAGAAATGAAGC ((((((....)))))), the folding enthalpy in data set [1] was -33.7 kcal/mol. In addition, the Tm in data set [2] came out at 55.7 °C.
The corresponding values for GCTTCAGGAAACTGAAGC (((((((....))))))) are -32.9 kcal/mol and 66 °C.
Turning to GCTTCCCGAAAGGGGAGC (((.(((....))).))), the folding enthalpy in data set [1] was -46 kcal/mol. Further, the Tm in data set [2] is 65.5 °C.
Consider GCTTCCCGAAAGGGTAGC (((.(((....))).))), for which the folding enthalpy in data set [1] was -33.9 kcal/mol. Moreover, the Tm in data set [2] was determined as 56.4 °C.
The corresponding values for GCTTCCGAAAGGAAAAGC ((((((....)))..))) are -17.6 kcal/mol and 49.7 °C.
The corresponding values for GCTTCCGAAAGGAATAGC ((((((....)))..))) are -17.8 kcal/mol and 44 °C.
The corresponding values for GCTTCCGGAAACAGAAGC (((((.(....).))))) are -30.6 kcal/mol and 41.9 °C.
Regarding GCTTCGCGAAAGCAAGGC ((.(.((....)).).)), the folding enthalpy in data set [1] is -12.3 kcal/mol. In addition, the Tm in data set [2] was 36.1 °C.
As to GCTTCGCGAAAGCACAGC (((..((....))..))), the folding enthalpy in data set [1] was -15.3 kcal/mol. Besides, the Tm in data set [2] was determined as 38.2 °C.
Regarding GCTTCGCGAAAGCCAAGC ((((.((....)).)))), in data set [1], the folding enthalpy is -18.2 kcal/mol. Further, the Tm in data set [2] worked out at 50.3 °C.
Turning to GCTTCGCGAAAGCCGAGC (((..((....))..))), the folding enthalpy in data set [1] was -18.5 kcal/mol. Also, the Tm in data set [2] came to 41.7 °C.
The corresponding values for GCTTCGCGAAAGCTAAGC ((((.((....)).)))) are -20.5 kcal/mol and 57.2 °C.
For the sequence GCTTCGCGAAAGCTGAGC (((..((....))..))), the folding enthalpy in data set [1] was -14.5 kcal/mol. Moreover, the Tm in data set [2] was 45.5 °C.
As to GCTTCGCGAAAGCTTAGC (((..((....))..))), the folding enthalpy in data set [1] is -15.2 kcal/mol. In data set [2], the Tm was found to be 50.2 °C.
The corresponding values for GCTTCGGCGAAAGCCAGC (((..(((....)))))) are -10.3 kcal/mol and 40.2 °C.
Regarding GCTTCGGGAAACTGAAGC (((((.(....).))))), the folding enthalpy in data set [1] is -41.3 kcal/mol. For the same sequence, the Tm in data set [2] stood at 53.2 °C.
GCTTCGGGAAACTGGAGC (((.(.(....).).))): the folding enthalpy in data set [1] was -32.7 kcal/mol. Moreover, the Tm in data set [2] came out at 39.1 °C.
The corresponding values for GCTTCTCCGAAAGGAAGC (((..(((....)))))) are -24.2 kcal/mol and 45.3 °C.
The corresponding values for GCTTCTGCGAAAGCAAGC (((..(((....)))))) are -9.99 kcal/mol and 38.3 °C.
The corresponding values for GCTTCTGGAAACAGAGGC ((.((((....)))).)) are -33 kcal/mol and 48.3 °C.
As for GCTTGACGAAAGTCCAGC (((.(((....))).))), the folding enthalpy in data set [1] was -26.6 kcal/mol. Further, the Tm in data set [2] amounted to 49.9 °C.
The corresponding values for GCTTGAGGAAACCCAAGC (((((.(....).))))) are -37 kcal/mol and 46 °C.
Take GCTTGAGGAAACTTAAGC ((((.((....)).)))): the folding enthalpy in data set [1] was -26.4 kcal/mol. Moreover, the Tm in data set [2] was determined as 39.7 °C.
The corresponding values for GCTTGCCGAAAGGCAGC (((.(((....)))))) are -14.4 kcal/mol and 60.1 °C.
The corresponding values for GCTTGCCGAAAGGCTAGC (((.(((....))).))) are -27.8 kcal/mol and 64.4 °C.
With GCTTGCGAAAGCACAGC ((((((....))).))), the folding enthalpy in data set [1] is -20.1 kcal/mol. Moreover, in data set [2], the Tm turned out to be 50.5 °C.
The corresponding values for GCTTGCGAAAGCACGAGC ((((((....)))..))) are -15.9 kcal/mol and 46.9 °C.
The corresponding values for GCTTGCGAAAGCATAAGC ((((((....)))..))) are -19.4 kcal/mol and 47.9 °C.
Take GCTTGCGAAAGCATCAGC ((((((....)))..))): the folding enthalpy in data set [1] is -11.8 kcal/mol. In addition, in data set [2], the Tm came out at 37.1 °C.
The corresponding values for GCTTGCGGAAACGCGAGC (((.(((....))).))) are -29.3 kcal/mol and 64 °C.
The corresponding values for GCTTGCGGAAACGTAAGC ((((.((....)).)))) are -35.1 kcal/mol and 52.5 °C.
Regarding GCTTGCGGAAACGTGAGC (((..((....))..))), the folding enthalpy in data set [1] is -31.5 kcal/mol. The Tm in data set [2] stood at 46.5 °C.
The corresponding values for GCTTGGCCGAAAGGCAGC (((..(((....)))))) are -14.4 kcal/mol and 46.9 °C.
Consider GCTTGGCGAAAGCAACGC ((.(.((....)).).)), for which, in data set [1], the folding enthalpy was -10.5 kcal/mol. In addition, the Tm in data set [2] was found to be 33.5 °C.
The corresponding values for GCTTGGCGAAAGCAATGC ((.(.((....)).).)) are -12.8 kcal/mol and 38.4 °C.
Regarding GCTTGGCGAAAGCCCGGC ((..(((....)))..)), the folding enthalpy in data set [1] was -14.4 kcal/mol. Moreover, the Tm in data set [2] turned out to be 45.4 °C.
The corresponding values for GCTTGGCGAAAGCTTAGC (((..((....))..))) are -16.9 kcal/mol and 53.4 °C.
With GCTTGGGGAAACCCAAGC (((((((....))))))), the folding enthalpy in data set [1] was -43.6 kcal/mol. Also, the Tm in data set [2] stood at 68.3 °C.
As for GCTTGGGGAAACCCAGGC ((.((((....)))).)), the folding enthalpy in data set [1] is -36.8 kcal/mol. The Tm in data set [2] stood at 52.4 °C.
The corresponding values for GCTTGGGGAAACTCGAGC (((.(.(....).).))) are -31.3 kcal/mol and 36.9 °C.
For the sequence GCTTGTCGAAAGACTAGC (((.(((....))).))), the folding enthalpy in data set [1] was -34 kcal/mol. Also, in data set [2], the Tm was determined as 53.9 °C.
The corresponding values for GCTTGTGGAAACACGAGC (((.(((....))).))) are -37.8 kcal/mol and 54.5 °C.
The corresponding values for GCTTGTGGAAACGCAAGC (((((.(....).))))) are -39.5 kcal/mol and 55.6 °C.
The corresponding values for GCTTTAACGAAAGTTAGC (((..(((....)))))) are -18.8 kcal/mol and 31.9 °C.
As for GCTTTAGGAAACTAGAGC (((.(((....))).))), in data set [1], the folding enthalpy is -31.9 kcal/mol. Further, the Tm in data set [2] worked out at 35.4 °C.
Take GCTTTCCGAAAGGAGAGC (((.(((....))).))): in data set [1], the folding enthalpy was -38.7 kcal/mol. Moreover, the Tm in data set [2] stood at 54.8 °C.
In the case of GCTTTCGAAAGAAAAAGC ((((((....)))..))), the folding enthalpy in data set [1] is -26.6 kcal/mol. Further, in data set [2], the Tm amounted to 36 °C.
On to GCTTTCGAAAGAACAAGC ((((((....)))..))), for which the folding enthalpy in data set [1] is -24.3 kcal/mol. Besides, the Tm in data set [2] came out at 31.8 °C.
The corresponding values for GCTTTCGAAAGAAGTAGC ((((((....)))..))) are -23 kcal/mol and 34 °C.
The corresponding values for GCTTTCGAAAGAATAAGC ((((((....)))..))) are -21.6 kcal/mol and 33.4 °C.
Take GCTTTCGGAAACGAAGGC ((.((((....)))).)): the folding enthalpy in data set [1] was -35.3 kcal/mol. Besides, the Tm in data set [2] was found to be 50.9 °C.
In the case of GCTTTGCGAAAGCAACGC ((.((((....)))).)), the folding enthalpy in data set [1] was -20.8 kcal/mol. The Tm in data set [2] was 55.9 °C.
The corresponding values for GCTTTGCGAAAGCAGGGC ((..(((....)))..)) are -20.1 kcal/mol and 47 °C.
As for GCTTTGCGAAAGCCACGC ((.(.((....)).).)), the folding enthalpy in data set [1] was -10.4 kcal/mol. Further, the Tm in data set [2] worked out at 37 °C.
The corresponding values for GCTTTGCGAAAGCCAGGC ((.(.((....)).).)) are -10.2 kcal/mol and 38.3 °C.
The corresponding values for GCTTTGCGAAAGCCGAGC (((..((....))..))) are -16 kcal/mol and 41.9 °C.
Consider GCTTTGCGAAAGCCTAGC (((..((....))..))), for which the folding enthalpy in data set [1] was -13 kcal/mol. Moreover, the Tm in data set [2] is 41.1 °C.
Turning to GCTTTGCGAAAGCGAGGC ((.(.((....)).).)), the folding enthalpy in data set [1] is -17.1 kcal/mol. Further, the Tm in data set [2] amounted to 49.7 °C.
With GCTTTGGGAAACCGAAGC ((((.((....)).)))), the folding enthalpy in data set [1] was -39.5 kcal/mol. Besides, the Tm in data set [2] is 52.5 °C.
With GCTTTTCGAAAGAAGAGC (((.(((....))).))), in data set [1], the folding enthalpy is -30.7 kcal/mol. Moreover, the Tm in data set [2] was found to be 47.4 °C.
In the case of GCTTTTGAAAAAAAGC ((((((....)))))), the folding enthalpy in data set [1] was -30.5 kcal/mol. The Tm in data set [2] came to 50.4 °C.
On to GCTTTTGGAAACAAAGGC ((.((((....)))).)), for which the folding enthalpy in data set [1] is -28.9 kcal/mol. Moreover, the Tm in data set [2] is 43 °C.
GGAAAAGAAATTTTCC ((((((....)))))): in data set [1], the folding enthalpy is -23.4 kcal/mol. Moreover, in data set [2], the Tm was 37.7 °C.
With GGAAACCCGAAAGGGTCC (((..(((....)))))), in data set [1], the folding enthalpy is -11.7 kcal/mol. Besides, in data set [2], the Tm came out at 35 °C.
